Experimental findings from the EternaBench riboswitch data are described below.

In this data set the test system is MS2 coat protein. As to the kind of experiment: apparent Kd, MS2 coat protein; higher = weaker binding; RNA-MaP array. In short, it runs like this: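 Designs measured on fewer than 10 clusters were excluded from the data. The rest were RNAs transcribed from sequenced DNA templates on an Illumina sequencing chip and incubated at room temperature, with or without input ligand, with fluorescently labeled MS2 coat protein at 1.5 nM to 3 μM for 0.8–1.5 h at the lowest to 10–20 min at the highest concentrations. Apparent Kd is the median of the per-cluster binding-curve fits.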

The mark [1] stands for this setting: designed as: ON switch for flavin mononucleotide, no ligand.
The mark [2] stands for this setting: ligand present: flavin mononucleotide, designed as: ON switch for flavin mononucleotide.
[3] abbreviates: designed as: OFF switch for flavin mononucleotide, no ligand.
[4] abbreviates: ligand present: flavin mononucleotide, designed as: OFF switch for flavin mononucleotide.

The apparent Kd is the concentration giving half-maximal binding under the conditions of the assay.

Turning to “GUGUUCACUGCAGGAUAUGUACAUGAGGAUCACCCAUGUUGAAACGGCUGGAAUCGGCAGAUGAAACAGAAGGGCAUGAAAAUU”, the “apparent Kd” value worked out at 12.8 nM under setting [1] and 9.09 nM under setting [2].
As to “AUGGUGGCUUCAGGAUAUCGCAAGUUAAUACGUCCCACAUGAGGAUCACCCAUGUAACGGUGGGUCGAGAAGGGAACCAUCCCG”, the “apparent Kd” value is, setting by setting: under setting [3], 90.8 nM; under setting [4], 63.5 nM.
As to “UCUAGAUCAUCGUGACAUGAGGAUCACCCAUGUCUGCGGGCAAGAAGGUGGUCGUUGUCUAACACCAAGGAUAUUGAGGGAGGU”, the “apparent Kd” value under setting [1] turned out to be 51.5 nM and the “apparent Kd” value under setting [2] worked out at 30.4 nM.
As to “GACAUCCUCACAAUACAUGAGGAUCACCCAUGUGAAGUGGCCUAGGAUAUUCAAGAGUGGGUCACGAAGAAGGAGGCUGCAGGA”, the “apparent Kd” value reads like this: under setting [3], 33.3 nM; under setting [4], 28.3 nM.
Regarding “GCCUAGCUAGGAUAUACCAGAGUGUAUACUUAUGUGGAUCGACAUGAGGAUCACCCAUGUAGAAGGAGCAAGAU”, the “apparent Kd” value by setting is: under setting [3], 30.8 nM; under setting [4], 58 nM.
As for “AGCGCCUUAUCAGGAUAUAUGCGCAUGAAGUAGGUACACAUGAGGAUCACCCAUGUCCGGGGAACAUAGAAGGGAUAGAAGUAG”, the “apparent Kd” value was found to be 86.9 nM under setting [1] and 48.7 nM under setting [2].
Consider “UCCAGACAUGAGGAUCACCCAUGUUGUGAUACCAGAACCGUGGAGUUCCCUUGGCAGCACUAAGAAGUUCCUGGAUCAGCUAGCG”, for which the “apparent Kd” value (designed as: ON switch for theophylline, no ligand) is 27.6 nM and the “apparent Kd” value (ligand present: theophylline, designed as: ON switch for theophylline) worked out at 32.8 nM.
Regarding “ACGAAAUCUUAAACUUACGCACAUGAGGAUCACCCAUGUCACUAGGAUAUUAAAACAAAACAAUGUAAGAAGGAGUGAGAAAAG”, the “apparent Kd” value stood at 13.6 nM under setting [1] and 11.8 nM under setting [2].
For “UUUAGACGGCAGAAGGCGGGCUCGCGCGGUGUACAUGAGGAUCACCCAUGUGUUUGCCAUCUACCCGAGGAUAUGCAGUGAUGG” the same measures were 39.4 nM and 13.2 nM.
With “CAUAUGUUAGGAUAUAAGUUUAGAUCAUGCGUGUUUAUGGCUUAGAAGGAACAUGAGGAUCACCCAUGUAACAG”, the “apparent Kd” value came out at 21.2 nM under setting [3] and 22.3 nM under setting [4].
For “UAGGAUAACACAGGAUAUACCCUUGUCGUCGGUUCUAAAUUACAUGAGGAUCACCCAUGUCUAAGGUAGAAGGGUGUUUGCGGU” the same measures were 31.6 nM and 29.6 nM.
For “UGGAAAUGAAUAGGAUAUCAGUGUUGUCUAUAACAUGAGGAUCACCCAUGUUUCCAUUGGCCUCGUGAGAAGGAUUCUAGUAUU”, the “apparent Kd” value stood at 81.6 nM under setting [1] and 22.3 nM under setting [2].
Consider “UCAUCACAUGAGGAUCACCCAUGUCGUAGGUGAUCAGGAUAUGCCUAUGCCUCCAUGGCGGCAGAAGGGAUGCGGG”, for which the “apparent Kd” value under setting [1] was 795 nM and the “apparent Kd” value under setting [2] was 603 nM.
For the sequence “UCUCAAAUAAAUAUCAUACAUGAGGAUCACCCAUGUCACCGAUAGGAUAUGCGCGUUUCCCACCUGCAGAAGGAUCAAACUGUA”, the “apparent Kd” value reads like this: under setting [1], 15.4 nM; under setting [2], 13.4 nM.
On to “GGCGUAUCAGGAUAUGCGUUUUGAGACAUGAGGAUCACCCAUGUCCUUAGCUCAGUUAAAGCAGAAGGGAUUAUUA”, for which the “apparent Kd” value runs as follows: under setting [3], 16.9 nM; under setting [4], 34.1 nM.
Consider “GAGAGAAAGCCAGGAUAUUAGAACUAGGCACAUGAGGAUCACCCAUGUGGUGAUGAUCAUAAGACUAAGAAGGGGCACCGGAUU”, for which the “apparent Kd” value runs as follows: under setting [1], 521 nM; under setting [2], 450 nM.
For “UAGUCGUGGGCAGGAUAUCACUUUAUGCCAAUAUGAGAAGGGCCGGUGACAAGGCGGGCGACCACAUGAGGAUCACCCAUGUAC”, the “apparent Kd” value under setting [3] was determined as 79.6 nM and the “apparent Kd” value under setting [4] was found to be 47.9 nM.
On to “UCAAUACAGUCGGCCGCCACUGUAACCAAACCUACAUACCAACAUGAGGAUCACCCAUGUUUAUACAGGACCGGGACCUCUAUGA”, for which the “apparent Kd” value reads like this: (designed as: ON switch for tryptophan, no ligand) 36.6 nM; (ligand present: tryptophan, designed as: ON switch for tryptophan) 28.5 nM.
For the sequence “GGCUCCGUAGGAUAUCGUAUUAGCGACAUGAGGAUCACCCAUGUUCAUUUGUCCUCAAUACGAGAAGGACGAACUC”, the “apparent Kd” value runs as follows: under setting [3], 16.1 nM; under setting [4], 18.3 nM.
As to “UACAUGAGGAUCACCCAUGUCAAACCGUUCUAGGACUAGGUAAGAAGGGUCAUCCUACAAUGUUGACAGGAUAUUACGUAGCUG”, the “apparent Kd” value under setting [1] came out at 348 nM and the “apparent Kd” value under setting [2] was determined as 71.3 nM.
